How the values were obtained:
[1] = Plasma concentration in guinea pig; format: ADME, Cavia porcellus
[2] = Cmax in rat at 125 mg/kg, po for 5 days; format: ADME, organism-based; parameters: dose 125 mg/kg, route oral; conditions: in vivo
Canis familiaris = species on record: Canis familiaris; assay: Toxicity in dog; parameters: species or system Canis lupus familiaris; conditions: in vivo
[3] = Drug uptake in Sprague-Dawley rat brain administered at 10 mg/kg, po measured after 2.0 hrs; format: ADME, organism-based
How it was run: (§1)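 Male Sprague Dawley rats (300–400 g) given 10 mg/kg p.o. One compound was dosed as a 0.5% HPMC suspension and the other as a 20% HP-β-cyclodextrin solution. Two animals per time point were killed with CO2 at 0.5, 2 and 6 h, and plasma and brain drug levels were taken. Data are mean ± SEM (n=2).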

[4] = Partition coefficient, log D of the compound at pH 7.4; format: physicochemical; conditions: octanol/water
Cavia porcellus = species on record: Cavia porcellus; assay: Toxicity in guinea pig; conditions: in vivo
[5] = Volume of distribution at steady state in cynomolgus monkey at 0.5 mg/kg, iv or […], po by LC-MS/MS method; format: ADME, organism-based, Macaca fascicularis; conditions: in vivo, read-out: Vdss
[6] = Oral bioavailability in cynomolgus monkey at […] by LC-MS/MS method; format: ADME, organism-based, Macaca fascicularis; conditions: in vivo
[7] = AUC in rat at 125 mg/kg, po for 5 days; format: ADME, organism-based; conditions: in vivo
[8] = Oral bioavailability in Sprague-Dawley rat at 5 mg/kg by LC-MS/MS method; format: ADME, organism-based; conditions: in vivo
How it was run: (§2)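 Single-dose PK in male Sprague-Dawley rats, beagle dogs or cynomolgus monkeys, given i.v. and p.o. as a solution in 50% PEG400/50% water or 20% HP-β-CD. Plasma measured by LC–MS/MS; parameters from noncompartmental analysis.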

[9] = Apparent permeability across basolateral to apical side in human Caco2 cells; format: ADME, cell-based; conditions: Caco-2
How it was run: (§3)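 Caco-2 bidirectional permeability, reported as Papp B-A/A-B (×10⁻⁶ cm/s).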

Plasma = assay: Plasma concentration in dog; format: ADME, Canis lupus familiaris
[10] = Cmax in Beagle dog at […], iv or 1.25 mg/kg, po by LC-MS/MS method; format: ADME, organism-based, Canis lupus familiaris; conditions: in vivo
[11] = Half life in Beagle dog at […], iv by LC-MS/MS method; format: ADME, organism-based, Canis lupus familiaris; conditions: in vivo
[12] = AUC (24 hrs) in Sprague-Dawley rat at 1 mg/kg, iv or 5 mg/kg, po by LC-MS/MS method; format: ADME, organism-based; conditions: in vivo
[13] = Half life in Sprague-Dawley rat at 1 mg/kg, iv by LC-MS/MS method; format: ADME, organism-based; conditions: in vivo; how it was run: as §2
[14] = Cmax in Sprague-Dawley rat at 1 mg/kg, iv or 5 mg/kg, po by LC-MS/MS method; format: ADME, organism-based; conditions: in vivo
[15] = Volume of distribution at steady state in Beagle dog at […], iv or 1.25 mg/kg, po by LC-MS/MS method; format: ADME, organism-based, Canis lupus familiaris; conditions: in vivo, read-out: Vdss
[16] = Apparent permeability across apical to basolateral side in human Caco2 cells; format: ADME, cell-based; conditions: Caco-2; how it was run: as §3
[17] = Drug uptake in Sprague-Dawley rat plasma administered at 10 mg/kg, po measured after 6.0 hrs; format: ADME, organism-based; how it was run: as §1
[18] = AUC in dog at 10 mg/kg, po for 5 days; format: ADME, organism-based, Canis lupus familiaris; conditions: in vivo
[19] = Half life in cynomolgus monkey at 0.5 mg/kg, iv by LC-MS/MS method; format: ADME, organism-based, Macaca fascicularis; conditions: in vivo; how it was run: as §2
[20] = Clearance in cynomolgus monkey at 0.5 mg/kg, iv or […], po by LC-MS/MS method; format: ADME, organism-based, Macaca fascicularis; conditions: in vivo
[21] = Cmax in cynomolgus monkey at 0.5 mg/kg, iv or […], po by LC-MS/MS method; format: ADME, organism-based, Macaca fascicularis; conditions: in vivo
[22] = Drug uptake in Sprague-Dawley rat brain administered at 10 mg/kg, po measured after 6.0 hrs; format: ADME, organism-based; how it was run: as §1
[23] = AUC (24 hrs) in Beagle dog at […], iv or 1.25 mg/kg, po by LC-MS/MS method; format: ADME, organism-based, Canis lupus familiaris; conditions: in vivo
[24] = Clearance in Beagle dog at […], iv or 1.25 mg/kg, po by LC-MS/MS method; format: ADME, organism-based, Canis lupus familiaris; conditions: in vivo
[25] = Oral bioavailability in Beagle dog at 1.25 mg/kg by LC-MS/MS method; format: ADME, organism-based, Canis lupus familiaris; conditions: in vivo; how it was run: as §2
[26] = Cmax in dog at 10 mg/kg, po for 5 days; format: ADME, organism-based, Canis lupus familiaris; parameters: dose 10 mg/kg, route oral; conditions: in vivo
[27] = AUC (24 hrs) in cynomolgus monkey at 0.5 mg/kg, iv or […], po by LC-MS/MS method; format: ADME, organism-based, Macaca fascicularis; conditions: in vivo
[28] = Clearance in Sprague-Dawley rat at 1 mg/kg, iv or 5 mg/kg, po by LC-MS/MS method; format: ADME, organism-based; conditions: in vivo
[29] = Drug uptake in Sprague-Dawley rat brain administered at 10 mg/kg, po measured after 0.5 hrs; format: ADME, organism-based; how it was run: as §1
[30] = Volume of distribution at steady state in Sprague-Dawley rat at 1 mg/kg, iv or 5 mg/kg, po by LC-MS/MS method; format: ADME, organism-based; conditions: in vivo, read-out: Vdss
[31] = Drug uptake in Sprague-Dawley rat plasma administered at 10 mg/kg, po measured after 0.5 hrs; format: ADME, organism-based; how it was run: as §1
[32] = Drug uptake in Sprague-Dawley rat plasma administered at 10 mg/kg, po measured after 2.0 hrs; format: ADME, organism-based; how it was run: as §1
[33] = AUC (24 hrs) in Sprague-Dawley rat at 0.5 mg/kg, iv or […], po by LC-MS/MS method; format: ADME, organism-based; conditions: in vivo
[34] = AUC in rat dosed at 250 mg/kg, po for 4 days; format: ADME, organism-based; conditions: in vivo
[35] = Oral bioavailability in Sprague-Dawley rat at […] by LC-MS/MS method; format: ADME, organism-based; conditions: in vivo
[36] = Cmax in rat at 250 mg/kg, po for 4 days; format: ADME, organism-based; parameters: dose 250 mg/kg, route oral; conditions: in vivo
[37] = Volume of distribution at steady state in cynomolgus monkey at 0.125 mg/kg, iv or 0.625 mg/kg, po by LC-MS/MS method; format: ADME, organism-based, Macaca fascicularis; conditions: in vivo, read-out: Vdss
[38] = Half life in Sprague-Dawley rat at 0.5 mg/kg, iv by LC-MS/MS method; format: ADME, organism-based; conditions: in vivo; how it was run: as §2
[39] = Clearance in Beagle dog at 0.125 mg/kg, iv or 0.625 mg/kg, po by LC-MS/MS method; format: ADME, organism-based, Canis lupus familiaris; conditions: in vivo
[40] = Half life in Beagle dog at 0.125 mg/kg, iv by LC-MS/MS method; format: ADME, organism-based, Canis lupus familiaris; conditions: in vivo
[41] = Oral bioavailability in Beagle dog at 0.625 mg/kg by LC-MS/MS method; format: ADME, organism-based, Canis lupus familiaris; conditions: in vivo; how it was run: as §2
[42] = Cmax in Sprague-Dawley rat at 0.5 mg/kg, iv or […], po by LC-MS/MS method; format: ADME, organism-based; conditions: in vivo
[43] = Clearance in cynomolgus monkey at 0.125 mg/kg, iv or 0.625 mg/kg, po by LC-MS/MS method; format: ADME, organism-based, Macaca fascicularis; conditions: in vivo
[44] = Cmax in dog at 300 mg/kg, po for 5 days; format: ADME, organism-based, Canis lupus familiaris; parameters: dose 300 mg/kg, route oral; conditions: in vivo
[45] = Volume of distribution at steady state in Beagle dog at 0.125 mg/kg, iv or 0.625 mg/kg, po by LC-MS/MS method; format: ADME, organism-based, Canis lupus familiaris; conditions: in vivo, read-out: Vdss
[46] = AUC (24 hrs) in cynomolgus monkey at 0.125 mg/kg, iv or 0.625 mg/kg, po by LC-MS/MS method; format: ADME, organism-based, Macaca fascicularis; conditions: in vivo
[47] = Volume of distribution at steady state in Sprague-Dawley rat at 0.5 mg/kg, iv or […], po by LC-MS/MS method; format: ADME, organism-based; conditions: in vivo, read-out: Vdss
[48] = Cmax in Beagle dog at 0.125 mg/kg, iv or 0.625 mg/kg, po by LC-MS/MS method; format: ADME, organism-based, Canis lupus familiaris; conditions: in vivo
[49] = Oral bioavailability in cynomolgus monkey at 0.625 mg/kg by LC-MS/MS method; format: ADME, organism-based, Macaca fascicularis; conditions: in vivo; how it was run: as §2
[50] = Half life in cynomolgus monkey at 0.125 mg/kg, iv by LC-MS/MS method; format: ADME, organism-based, Macaca fascicularis; conditions: in vivo; how it was run: as §2
[51] = AUC in dog at 300 mg/kg, po for 5 days; format: ADME, organism-based, Canis lupus familiaris; conditions: in vivo
[52] = Cmax in cynomolgus monkey at 0.125 mg/kg, iv or 0.625 mg/kg, po by LC-MS/MS method; format: ADME, organism-based, Macaca fascicularis; conditions: in vivo
[53] = Clearance in Sprague-Dawley rat at 0.5 mg/kg, iv or […], po by LC-MS/MS method; format: ADME, organism-based; conditions: in vivo
[54] = AUC (24 hrs) in Beagle dog at 0.125 mg/kg, iv or 0.625 mg/kg, po by LC-MS/MS method; format: ADME, organism-based, Canis lupus familiaris; conditions: in vivo

SMILES: C[C@H]1Cc2c(nnn2-c2ncc(F)cn2)CN1C(=O)c1ccnc(C(F)(F)F)c1F [ZANVIPIXANT]
- Cp [1]: 4095 ng/mL
- Cmax [2]: 26000 ng/mL
- NOAEL (Canis familiaris): 1280 ng/mL
- concentration at 2 h [3]: 2910 ng/mL
- logD [4]: 1.65
- NOAEL (Cavia porcellus): 1850 ng/mL
- Vd [5]: 1.3 L/kg
- bioavailability [6]: 97%
- AUC at 120 h [7]: 291000 ng·h/mL
- bioavailability [8]: 81%
- Papp B→A [9]: 45 ×10⁻⁶ cm/s
- Cp (Plasma): 2820 ng/mL
- Cmax [10]: 1120 ng/mL
- half-life [11]: 21.2 h
- AUC at 24 h [12]: 17500 ng·h/mL
- half-life [13]: 5.6 h
- Cmax [14]: 1750 ng/mL
- Vd [15]: 1.4 L/kg
- Papp A→B [16]: 35 ×10⁻⁶ cm/s
- concentration at 6 h [17]: 2440 ng/mL
- AUC at 120 h [18]: 167000 ng·h/mL
- half-life [19]: 6 h
- clearance [20]: 2.6 mL/min/kg
- Cmax [21]: 1860 ng/mL
- concentration at 6 h [22]: 1990 ng/mL
- AUC at 24 h [23]: 23300 ng·h/mL
- clearance [24]: 0.8 mL/min/kg
- bioavailability [25]: 98%
- Cmax [26]: 10700 ng/mL
- AUC at 24 h [27]: 16300 ng·h/mL
- clearance [28]: 3.7 mL/min/kg
- concentration at 0.5 h [29]: 3040 ng/mL
- Vd [30]: 1.7 L/kg
- concentration at 0.5 h [31]: 3190 ng/mL
- concentration at 2 h [32]: 3430 ng/mL

SMILES: C[C@H]1Cc2c(nnn2-c2ncc(F)cn2)CN1C(=O)c1cccc(C(F)(F)F)c1F
- AUC at 24 h [33]: 3190 ng·h/mL
- AUC at 96 h [34]: 108000 ng·h/mL
- bioavailability [35]: 90%
- Cmax [36]: 9260 ng/mL
- Vd [37]: 1.7 L/kg
- half-life [38]: 2.5 h
- clearance [39]: 3.8 mL/min/kg
- concentration at 2 h [3]: 2390 ng/mL
- logD [4]: 2.23
- half-life [40]: 8.8 h
- bioavailability [41]: 123%
- Papp B→A [9]: 73 ×10⁻⁶ cm/s
- Cmax [42]: 541 ng/mL
- clearance [43]: 26 mL/min/kg
- Papp A→B [16]: 49 ×10⁻⁶ cm/s
- concentration at 6 h [17]: 1050 ng/mL
- Cmax [44]: 5330 ng/mL
- Vd [45]: 2.6 L/kg
- AUC at 24 h [46]: 122 ng·h/mL
- Vd [47]: 2.5 L/kg
- concentration at 6 h [22]: 1620 ng/mL
- Cmax [48]: 305 ng/mL
- bioavailability [49]: 30%
- half-life [50]: 0.9 h
- AUC at 120 h [51]: 78400 ng·h/mL
- Cmax [52]: 36 ng/mL
- concentration at 0.5 h [29]: 1060 ng/mL
- concentration at 0.5 h [31]: 855 ng/mL
- clearance [53]: 12 mL/min/kg
- AUC at 24 h [54]: 3040 ng·h/mL
- concentration at 2 h [32]: 1880 ng/mL
